# Activity calls are given as the source filed them. The calls are words filed in the database; no cut-off is given here.
# Columns and labels:
# [1] = Cell cycle arrest in human CL1-0 cells assessed as accumulation at G0/G1 phase after 2 hrs by flow cytometry; assay type: functional, cell-based
# How it was run: (§1)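 CL1-0 cells seeded at 2×10^5 per 60 mm dish, incubated 24 h, then exposed to various drug concentrations for 2, 6, 12, 16 or 24 h. Harvested cells fixed in cold 70% ethanol at 4 °C for 16 h, treated with RNase A (20 µg/mL, 37 °C, 30 min), stained with propidium iodide (50 µg/mL, 4 °C, 30 min), analysed at once by flow cytometry for phase distribution.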
# CL1-0 [2] = experiment: Suppression of colony formation of human CL1-0 cells assessed as reduction of cell colonies after 10 to 14 days; assay type: functional, cell-based
# CL1-0 [3] = experiment: Induction of cyclin B1 protein accumulation in human CL1-0 cells at 0.5 ug/mL after 24 hrs by Western blot; assay type: functional, cell-based
# How it was run: (§2)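 CL1-0 cells exposed to rising concentrations for 24 h, or to 0.5 µg/mL over a time course; 50 µg lysate resolved by 10% SDS-PAGE, blotted, probed with cyclin/CDK-inhibitor antibodies in TBS-Tween/5% milk, HRP secondary, chemiluminescent film detection.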
# [4] = Cell cycle arrest in human CL1-0 cells assessed as accumulation at G0/G1 phase after 6 hrs by flow cytometry; assay type: functional, cell-based; how it was run: as §1
# CL1-0 [5] = experiment: Cytotoxicity against human CL1-0 cells assessed as disruption of cell morphology after 48 hrs; assay type: functional, cell-based
# [6] = molecular target: RAC-alpha serine/threonine-protein kinase (Homo sapiens) (UniProt P31749); experiment: Inhibition of AKT phosphorylation in human CL1-0 cells by Western blot; assay type: cell-based
# RAC-alpha serine/threonine-protein kinase (Homo sapiens), sequence (P31749 whole entry): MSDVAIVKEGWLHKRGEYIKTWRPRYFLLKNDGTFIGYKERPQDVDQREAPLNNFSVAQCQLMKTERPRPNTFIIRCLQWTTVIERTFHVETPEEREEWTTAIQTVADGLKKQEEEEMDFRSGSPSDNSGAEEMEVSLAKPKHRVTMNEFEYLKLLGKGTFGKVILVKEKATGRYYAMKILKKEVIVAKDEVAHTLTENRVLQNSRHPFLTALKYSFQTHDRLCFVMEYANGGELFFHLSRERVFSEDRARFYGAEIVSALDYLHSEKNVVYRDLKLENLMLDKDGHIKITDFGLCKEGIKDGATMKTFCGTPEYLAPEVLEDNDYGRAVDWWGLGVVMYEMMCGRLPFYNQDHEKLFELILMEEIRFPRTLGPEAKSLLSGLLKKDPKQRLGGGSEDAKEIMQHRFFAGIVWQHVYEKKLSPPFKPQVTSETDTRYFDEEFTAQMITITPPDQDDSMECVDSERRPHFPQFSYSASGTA
# How it was run: (§3)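 Western blot of CL1-0 cells after 24 h at increasing concentrations; probed for p-Akt, Akt and IκB; 50 µg lysate on 10% SDS-PAGE, HRP secondary, chemiluminescence on film.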
# [7] = Cell cycle arrest in human CL1-0 cells assessed as accumulation at G0/G1 phase after 24 hrs by flow cytometry; assay type: functional, cell-based; how it was run: as §1
# [8] = Cell cycle arrest in human CL1-0 cells assessed as accumulation at G2/M phase after 6 hrs by flow cytometry; assay type: functional, cell-based; how it was run: as §1
# [9] = Cell cycle arrest in human CL1-0 cells assessed as decrease in accumulation at G0/G1 phase by flow cytometry; assay type: functional, cell-based; settings: TDE = time-dependent effect; how it was run: as §1
# [10] = Cell cycle arrest in human CL1-0 cells assessed as accumulation at G2/M phase after 2 hrs by flow cytometry; assay type: functional, cell-based; how it was run: as §1
# CL1-0 [11] = experiment: Inhibition of TNF-alpha-induced NF-kappaB transcriptional in human CL1-0 cells by luciferase reporter gene assay; assay type: cell-based
# How it was run: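 CL1-0 cells transiently co-transfected with pNF-κB-Luc (0.2 µg) and pSV-β-galactosidase (1 µg) via lipofectamine; after 20 h switched to serum-free medium, pretreated 1 h, then stimulated with TNF-α for 4 h; luciferase normalized to β-galactosidase; n=3 independent transfections, mean ± SD.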
# CL1-0 [12] = experiment: Effect on p21 protein expression in human CL1-0 cells at 0.5 ug/mL after 24 hrs by Western blot; assay type: functional, cell-based; how it was run: as §2
# [13] = Cell cycle arrest in human CL1-0 cells assessed as accumulation at G2/M phase after 12 hrs by flow cytometry; assay type: functional, cell-based; how it was run: as §1
# [14] = Cell cycle arrest in human CL1-0 cells assessed as accumulation at S phase after 24 hrs by flow cytometry; assay type: functional, cell-based; how it was run: as §1
# A549 = experiment: Decrease in RelA binding affinity to NF-kappaB response element on COX2 promoter in human A549 cells by chromatin immunoprecipitation assay; assay type: functional, cell-based
# How it was run: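 A549 cells, untreated or treated with drug plus TNF-α for 4 h, cross-linked with 1% formaldehyde (quenched with 0.125 M glycine), lysed, sonicated 12 W for 45 s, immunoprecipitated overnight at 4 °C with anti-RelA, anti-p50 or anti-RelB, collected on protein A/G beads. Cross-links reversed at 65 °C overnight; COX-2 promoter (nt -359 to +106) PCR-amplified 35 cycles, 2% agarose gel, input chromatin as control.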
# [15] = molecular target: T1, Inhibitor of nuclear factor kappa-B kinase subunit alpha (Homo sapiens) (UniProt O15111); experiment: Increase in IKKalpha activity in TNF-alpha-stimulated human CL1-0 cells by Western blot; assay type: cell-based
# T1 sequence (whole entry): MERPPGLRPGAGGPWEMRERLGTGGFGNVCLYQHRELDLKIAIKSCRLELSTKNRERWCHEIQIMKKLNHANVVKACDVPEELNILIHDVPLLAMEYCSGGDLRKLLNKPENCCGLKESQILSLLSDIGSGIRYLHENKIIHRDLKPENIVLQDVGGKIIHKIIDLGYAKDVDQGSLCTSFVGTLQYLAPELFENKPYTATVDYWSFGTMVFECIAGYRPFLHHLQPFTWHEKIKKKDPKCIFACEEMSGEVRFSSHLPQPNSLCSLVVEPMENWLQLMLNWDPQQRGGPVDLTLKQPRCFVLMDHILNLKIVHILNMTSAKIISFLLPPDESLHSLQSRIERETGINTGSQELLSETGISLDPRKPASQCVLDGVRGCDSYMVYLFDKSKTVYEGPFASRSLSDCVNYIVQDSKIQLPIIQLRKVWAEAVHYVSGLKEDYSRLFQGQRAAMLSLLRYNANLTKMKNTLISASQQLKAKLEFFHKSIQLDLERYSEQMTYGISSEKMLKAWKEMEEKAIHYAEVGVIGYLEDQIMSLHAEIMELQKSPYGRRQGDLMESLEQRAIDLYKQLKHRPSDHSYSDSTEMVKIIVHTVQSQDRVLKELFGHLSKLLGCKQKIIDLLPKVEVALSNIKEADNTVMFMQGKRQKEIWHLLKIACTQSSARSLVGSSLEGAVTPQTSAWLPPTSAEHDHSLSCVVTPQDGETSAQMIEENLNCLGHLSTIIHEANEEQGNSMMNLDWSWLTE
# How it was run: (§4)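 CL1-0 (and A549) cells serum-starved overnight, pretreated at various concentrations, then TNF-α stimulated for 4 h; extracts immunoblotted for p-Akt, Akt, IKKα, p-IKKα/β; representative blot shown.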
# CL1-0 [16] = experiment: Effect on cyclin A protein expression in human CL1-0 cells at 0.5 ug/mL after 24 hrs by Western blot; assay type: functional, cell-based; how it was run: as §2
# [17] = Cell cycle arrest in human CL1-0 cells assessed as accumulation at S phase after 6 hrs by flow cytometry; assay type: functional, cell-based; how it was run: as §1
# [18] = Cell cycle arrest in human CL1-0 cells assessed as accumulation at G0/G1 phase after 12 hrs by flow cytometry; assay type: functional, cell-based; how it was run: as §1
# CL1-0 [19] = experiment: Decrease in RelA protein level in TNF-alpha-stimulated human CL1-0 cells by Western blot; assay type: functional, cell-based
# How it was run: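 CL1-0 cells serum-starved overnight, pretreated with various drug concentrations, then stimulated with TNF-α for 4 h. Lysates (50 µg) resolved by 10% SDS-PAGE, blotted, probed with specific antibodies in TBS pH 7.5/0.05% Tween 20/5% milk, HRP secondaries, chemiluminescent film detection; a representative blot shown.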
# [20] = molecular target: RAC-alpha serine/threonine-protein kinase (Homo sapiens) (UniProt P31749); experiment: Inhibition of TNF-alpha-induced AKT activation in human CL1-0 cells by Western blot; assay type: cell-based; how it was run: as §4
# CL1-0 [21] = experiment: Increase in IkappaB protein level in human CL1-0 cells by Western blot; assay type: functional, cell-based; how it was run: as §3
# [22] = Cell cycle arrest in human CL1-0 cells assessed as accumulation at S phase after 2 hrs by flow cytometry; assay type: functional, cell-based; how it was run: as §1
# CL1-0 [23] = experiment: Effect on p27 protein expression in human CL1-0 cells at 0.5 ug/mL after 24 hrs by Western blot; assay type: functional, cell-based; how it was run: as §2
smiles,measurement,setting,value
COc1ccc2c(CN3CCC(CO)CC3)cc3cc4c(cc3c2c1)OCO4,Activity,[1],53.7%
same,Activity,CL1-0 [2],Dose-dependent effect
same,Activity,CL1-0 [3],Active
same,Activity,[4],52.5%
same,Activity,CL1-0 [5],Active
same,Activity,[6],Dose-dependent effect
same,Activity,[7],16.6%
same,Activity,[8],24.3%
same,Activity,[9],tde
same,Activity,[10],25.4%
same,Activity,CL1-0 [11],Dose-dependent effect
same,Activity,CL1-0 [12],inactive
same,Activity,[13],27%
same,Activity,[14],43.8%
same,Activity,A549,Active
same,Activity,[15],Active
same,Activity,CL1-0 [16],inactive
same,Activity,[17],15.8%
same,Activity,[18],41.7%
same,Activity,CL1-0 [19],Active
same,Activity,[20],Active
same,Activity,CL1-0 [21],Dose-dependent effect
same,Activity,[22],15.1%
same,Activity,CL1-0 [23],inactive
